The subject of data set [1] is Plasmodium berghei. Put plainly: Antimalarial activity against Plasmodium berghei. It counts as functional.
The nature of data set [2]: Lipophilicity, log P of the compound in 0.1 N HCl solution. The data set is classed as physicochemical. Summed up: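 Partition coefficients of the hydrochloride salts were measured from 0.1 N HCl solution unless a footnote says otherwise. Some entries were not measured. They were calculated by adding the Δlog P of the corresponding phenanthrene analogues to the measured log P of a reference hydrochloride.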

Where [3] appears, read: 0.1 N HCl solution, read-out: logP.

As a reminder, the logP is the decadic logarithm of the partition coefficient of the neutral form, usually between octanol and water. `CC(C)(C)c1cc(C(O)CC2CCCCN2)c2cc(Cl)ccc2n1` (stereo not drawn): the “log(1/C)” value in data set [1] is 2.48. The logP in data set [2] (setting [3]) stood at 2.74.
Turning to `CC(C)(C)c1cc(C(O)CC2CCCCN2)c2ccccc2n1` (stereo not drawn), the “log(1/C)” value in data set [1] worked out at 2.08. Besides, in data set [2] (setting [3]), the logP is 2.03.
In data set [2] (buffer), `CCCCCCCCCN(CCCCCCCCC)CCC(O)c1cc2ccc(C(F)(F)F)cc2c2cc(C(F)(F)F)ccc12` (stereo not drawn) returned a logP of 9.77.
In the case of `CCCCCCN(CCCCCC)CC(O)c1cc(-c2ccccc2)nc(-c2ccccc2)c1` (stereo not drawn), in data set [2] (setting [3]), the logP was 6.11.
Still for that read-out and setting: with `CCCCNCC(O)c1cc(/C=C/c2ccc(C(F)(F)F)cc2)nc(/C=C/c2ccc(C(F)(F)F)cc2)c1` (stereo not drawn) the figure was 6.67.
Consider `CCCCCCCN(CCCCCCC)CC(O)c1cc2ccncc2c2cc(Br)ccc12` (stereo not drawn), for which the “log(1/C)” value in data set [1] was 2.12. Moreover, in data set [2] (setting [3]), the logP came to 4.89.
Take `OC(CC1CCCCN1)c1cc(C2CCCCC2)nc2ccccc12` (stereo not drawn): in data set [2] (setting [3]), the logP came to 2.56.
The same measure, in the same setting: with `CCCCN(CCCC)CC(O)c1cnc2c(-c3ccccc3)cccc2c1Cl` (stereo not drawn) the figure was 3.71; with `CCCCN(CCCC)CC(O)c1cc(-c2ccccc2C(F)(F)F)nc(C(F)(F)F)c1` (stereo not drawn), 3.97; with `CCCCCCCN(CCCCCCC)CC(O)c1cc2ccccc2c2cccnc12` (stereo not drawn), 4.03.
With `CCCCN(CCCC)CC(O)c1cnc2c(C(F)(F)F)cccc2c1` (stereo not drawn), the logP in data set [2] (setting [3]) amounted to 1.92.
As for `CCCCN(CCCC)CC(O)c1cc(-c2ccccc2)nc(-c2ccccc2)c1` (stereo not drawn), the logP in data set [2] (setting [3]) stood at 4.17.
Take `CCCCN(CCCC)CC(O)c1ccc2cc(Cl)cc(Cl)c2n1` (stereo not drawn): the logP in data set [2] (setting [3]) was 2.46.
The same measure, in the same setting: with `CCCCCCCN(CCCCCCC)CC(O)c1cc2ccccc2c2ccccc12` (stereo not drawn) the figure was 5.94.
As for `CC(C)c1cc(C(O)CC2CCCCN2)c2ccccc2n1` (stereo not drawn), the logP in data set [2] (setting [3]) came out at 1.58.
`CCN(CC)CC(O)c1ccc(Cl)c2c(C)ccnc12` (stereo not drawn): the logP in data set [2] (setting [3]) was 0.68.
Same read-out and setting: for `OC(CC1CC2CCN1CC2)c1cc2ccccc2c2cc(Br)ccc12` (stereo not drawn) the value was 2.98.
Same read-out and setting: with `OC(CN1C=COC=C1)c1cc(-c2ccc(F)cc2)nc2cc(F)ccc12` (stereo not drawn) the figure was 0.
Regarding `N#CCCN(CCC#N)CC(O)c1cc2ccccc2c2ccccc12` (stereo not drawn), in data set [2] (setting [3]), the logP stood at 0.37.
As to `CCCCNCC(O)c1cc2ccccc2c2ccccc12` (stereo not drawn), the logP in data set [2] (setting [3]) stood at 2.3.
With `OC(CN1CCCCCC1)c1cc(Cl)c2nc(-c3ccccc3)ccc2c1` (stereo not drawn), the log partition coefficient (logP) in data set [2] (setting [3]) is 3.62.
On to `CCN(CC)CC(O)c1cc(Cl)cc2c(C)ccnc12` (stereo not drawn), for which the logP in data set [2] (setting [3]) turned out to be 5.25.
For `CCCCCCCN(CCCCCCC)CC(O)c1cc2c(Cl)cc(Cl)cc2c2ccc(C)nc12` (stereo not drawn), the logP in data set [2] (setting [3]) is 6.01.
In the case of `CCCCCCCN(CCCCCCC)CC(O)c1cc2ccc(Br)cc2c2cccnc12` (stereo not drawn), in data set [2] (setting [3]), the logP came to 4.89.
With `CN(C)CC(O)c1cc2ccccc2c2ccccc12` (stereo not drawn), the logP in data set [2] (setting [3]) is 1.08.
As to `CCCCCCN(CCCCCC)CC(O)c1cnc2cc(Cl)ccc2c1Cl` (stereo not drawn), the logP in data set [2] (setting [3]) came to 5.4.
As to `CCCCN(CCCC)CC(O)c1c(C)c(-c2ccc(C)cc2C)nc2c1ccc1ccccc12` (stereo not drawn), the logP in data set [2] (setting [3]) came to 6.
Consider `CCCCCCN(CCCCCC)CC(O)c1cc(-c2ccccc2)nc2ccccc12` (stereo not drawn), for which, in data set [2] (setting [3]), the logP was found to be 4.51.
For `CCCCCN(CCCCC)CC(O)c1cc(-c2ccccc2)nc(-c2ccccc2)c1` (stereo not drawn), the lipophilicity (logP) in data set [2] (setting [3]) is 5.18.
For `CCCCN(CCCC)CC(O)c1cnc2cc(Cl)ccc2c1Cl` (stereo not drawn), the logP in data set [2] (setting [3]) was 2.46.
Still for that read-out and setting: with `Cc1cc(C(O)CN2CCCCCC2)c2nc(-c3ccccc3)ccc2c1` (stereo not drawn) the figure was 3.47; with `CCNCC(O)c1cc(-c2ccccc2)nc(-c2ccccc2)c1` (stereo not drawn), 2.59; with `CCN1C=CN(CC(O)c2cc(-c3ccc(F)cc3)nc3cc(F)ccc23)C=C1` (stereo not drawn), 3.32.
For `CCN(CC)CC(O)c1cc(-c2ccccc2)nc(-c2ccccc2)c1` (stereo not drawn), the logP in data set [2] (setting [3]) came out at 2.54.
As to `OC(CC1CCCCN1)C1CC=Nc2c1cccc2C(F)(F)F` (stereo not drawn), the logP in data set [2] (setting [3]) worked out at 1.12.
Take `COc1ccc2nccc(C(O)CC3CCC(/C=C/Br)CN3)c2c1` (stereo not drawn): in data set [2] (setting [3]), the logP stood at 1.71.
On the same count and under the same terms, with `CCCCN(CCCC)CC(O)c1cc(OC)c2cc(OC)c(Cl)cc2n1` (stereo not drawn) the figure was 1.71; with `CCCNCC(O)c1cc(-c2ccccc2)nc(-c2ccccc2)c1` (stereo not drawn), 3.03; with `NCC(O)c1cc2ccc(C(F)(F)F)cc2c2cc(C(F)(F)F)ccc12` (stereo not drawn), 2.19.
The same measure, in the same setting: with `CCCCN(CCCC)CC(O)c1cccc2cc(Cl)ccc12` (stereo not drawn) the figure was 2.19; with `O=C(O)CCNCC(O)c1cc2ccccc2c2ccccc12` (stereo not drawn), 0.6; with `CCCCCCN(CCCCCC)CC(O)c1cc2ccccc2c2ccccc12` (stereo not drawn), 4.94.
Consider `CCCCCCCN(CCCCCCC)CC(O)c1cc2ccccc2c2cnccc12` (stereo not drawn), for which the logP in data set [2] (setting [3]) came out at 4.03.
Regarding `CC(=O)N1CCCCC1CC(O)c1cc(C23CC4CC(CC(C4)C2)C3)nc2c(Cl)cc(Cl)cc12` (stereo not drawn), the logP in data set [2] (setting [3]) stood at 4.29.
For the compound `CCCCCCCN(CCCCCCC)CC(O)c1cccc2ccc3c4ccccc4cc(Br)c3c12` (stereo not drawn), the logP in data set [2] (setting [3]) came out at 7.69.
As to `OC(CNC12CC3CC(CC(C3)C1)C2)c1cc(-c2ccc(F)cc2)nc2cc(F)ccc12` (stereo not drawn), in data set [2] (setting [3]), the logP came to 3.84.
Turning to `O=C(O)c1ccc2cc(C(O)CC3CCCCN3)c3ccc(C(F)(F)F)cc3c2c1` (stereo not drawn), the logP in data set [2] (setting [3]) turned out to be 2.14.
Same read-out and setting: for `CCCCN(CCCC)CC(O)c1cnc2c(C)cc(C)cc2c1Cl` (stereo not drawn) the value was 2.87.
For `CCCN(CCC)CC(O)c1cc(-c2ccccc2)nc(-c2ccccc2)c1` (stereo not drawn), the logP in data set [2] (setting [3]) was 3.29.
Consider `CCCCN(CCCC)CC(O)c1cc(-c2ccccc2)nc2ccccc12` (stereo not drawn), for which the logP in data set [2] (setting [3]) is 2.57.
Turning to `OC(CC1CCNCC1)c1cc2ccc(C(F)(F)F)cc2c2cc(C(F)(F)F)ccc12` (stereo not drawn), the logP in data set [2] (setting [3]) was found to be 3.34.
On the same count and under the same terms, with `CC(C)(C)CC(C)(C)NCC(O)c1c2ccccc2cc2ccccc12` (stereo not drawn) the figure was 3.46; with `OC(CN1C=CN(c2ccccc2)C=C1)c1cc(-c2ccc(F)cc2)nc2cc(F)ccc12` (stereo not drawn), 4.26.
Turning to `CCCCN(CCCC)CC(O)c1cc(-c2ccc(Cl)cc2)c2cc(Cl)cc(Cl)c2n1` (stereo not drawn), in data set [2] (setting [3]), the logP is 5.13.
With `Cc1ccc(Oc2cc(C(O)CC3CCCCN3)c3cc(Cl)ccc3n2)cc1` (stereo not drawn), the logP in data set [2] (setting [3]) was found to be 3.4.
On the same count and under the same terms, with `CCN(CC)CC(O)c1cc(Cl)cc2cccnc12` (stereo not drawn) the figure was 0.12.
Turning to `CCN(CC)CC(O)c1cc(-c2ccccc2)nc2ccccc12` (stereo not drawn), the logP in data set [2] (setting [3]) is 0.94.
For `Cc1cc(C)c2ncc(C(O)CC3CCCCN3)cc2c1` (stereo not drawn), in data set [2] (setting [3]), the logP is 1.17.
Compound `CCCCCCCN(CCCCCCC)CC(O)c1cc(-c2ccc(Cl)c(Cl)c2)nc(-c2ccc(Cl)c(Cl)c2)c1` (stereo not drawn) yielded a logP in data set [2] (buffer) of 9.95.
Regarding `CCCCN(CCCC)CC(O)c1cc(Cl)cc2c(C)ccnc12` (stereo not drawn), the logP in data set [2] (setting [3]) was 2.31.
